Published values of several laboratories.
Each line is one published result; the experiments were not run side by side.
Target: Mitogen-activated protein kinase kinase kinase 10 (MAP3K10, Homo sapiens, UniProt Q02779)

Cc1nn(C)cc1-c1nc2c(N3CCN(Cc4ccc(Cl)cc4)CC3)c(Cl)cnc2[nH]1  remaining binding (binding, competition with immobilised ligand; 1 µM): 5.4%
COc1ncccc1-c1cnn2ccc(N3CCN(C(=O)OC(C)C)CC3)nc12  remaining binding (binding, competition with immobilised ligand; 1 µM): 96%
N#CC1(c2ccccn2)CCN(Cc2cc(C(=O)O)c(=O)n3ccccc23)CC1  remaining binding (cell-free assay, competition with immobilised ligand; 1 µM): 97%
Cn1cc(-c2cccc(N3CCc4c(sc5c4CC(C)(C)C5)C3=O)c2CO)cc(Nc2ccncn2)c1=O  inhibition (enzyme activity, inhibitor; 1 µM): -5%
O=c1[nH]c2ccccc2n1C1CCN(Cc2ccc(-c3[nH]c4cc5ncnc5cc4nc3-c3ccccc3)cc2)CC1  remaining signal (cell-free assay; 0.5 µM): 102%
Cn1cncc1[C@@](O)(COc1ccc(C#N)cc1-c1ccc(OC(F)(F)F)cc1)c1ccc(C#N)cc1  remaining binding (cell-free assay, competition with immobilised ligand; 1 µM): 98%
Nc1ncc(-c2nc(N3CCOCC3)nc(N3CCOCC3)n2)c(C(F)F)n1  remaining binding (binding, competition with immobilised ligand; 10 µM): 53%
CC(C)(C)c1cc(C=C(C#N)C#N)cc(Br)c1O  remaining activity (enzyme activity, inhibitor; 0.5 µM): 100%
Cn1cc(-c2cc(F)cc(N3CCn4c(cc5c4CCCC5)C3=O)c2CO)cc(Nc2ccc(N3CCN(C4COC4)CC3)cn2)c1=O  inhibition (enzyme activity, inhibitor; 0.1 µM): -7%
